Data published in ChEMBL document CHEMBL1157407, “Inhibitors of bacterial multidrug efflux pumps from the resin glycosides of Ipomoea murucoides” (2008).
Converted amounts (≈) assume the structure as drawn.

How the values were obtained:
Assay type in all cases: functional
Staphylococcus aureus [1] = experiment: Antimicrobial activity against Staphylococcus aureus ATCC 25923
How it was run: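 Broth microdilution MIC per NCCLS guidelines, at least in duplicate. Inoculum 5×10^5 cfu prepared in 0.9% saline against a McFarland standard. Cation-adjusted Mueller-Hinton broth with 20 mg/L Ca2+ and 10 mg/L Mg2+. Compounds dissolved in DMSO, then 2-fold serial dilutions, final 1–512 μg/mL; DMSO at most 3.125% v/v. MIC is the lowest concentration giving no visible growth.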

HeLa = experiment: Cytotoxicity against human HeLa cells after 72 hrs; settings: read-out: ED50 (the source's name)
How it was run: (§1)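 Cells grown in RPMI 1640 with 10% fetal bovine serum at 37 °C, 5% CO2, humidified. Log-phase cells treated in triplicate with test samples at 0.16–20 μg/mL for 72 h. Growth read by the NCI sulforhodamine method. ED50 is the dose inhibiting 50% of control growth, estimated from a semilog plot of concentration against percentage of viable cells.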

KB = experiment: Cytotoxicity against human KB cells after 72 hrs; settings: read-out: ED50 (the source's name); how it was run: as §1
HEp-2 = experiment: Cytotoxicity against human Hep2 cells after 72 hrs; settings: HEp-2, 72 h, read-out: ED50 (the source's name); how it was run: as §1
Staphylococcus aureus [2] = experiment: Antimicrobial activity against methicillin-resistant Staphylococcus aureus XU212
How it was run: (§2)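 Broth microdilution MIC per NCCLS guidelines, at least in duplicate, in cation-adjusted Mueller-Hinton broth (20 mg/L Ca2+, 10 mg/L Mg2+). Strains grown on nutrient agar first. Inoculum 5×10^5 cfu prepared in 0.9% saline against a McFarland standard. Compounds dissolved in DMSO, 2-fold serial dilutions, final 1–512 µg/mL (DMSO ≤3.125% v/v). MIC taken as lowest concentration with no visible growth.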

Staphylococcus aureus [3] = experiment: Antimicrobial activity against epidemic methicillin-resistant Staphylococcus aureus 15 containing mecA gene; how it was run: as §2
Staphylococcus aureus [4] = experiment: Antimicrobial activity against multidrug-resistant Staphylococcus aureus over expressing NorA MDR efflux pump; how it was run: as §2

Compound	MIC (Staphylococcus aureus [1]) [µg/mL]	EC50 (HeLa) [µg/mL]	EC50 (KB) [µg/mL]	EC50 (HEp-2) [µg/mL]	MIC (Staphylococcus aureus [2]) [µg/mL]	MIC (Staphylococcus aureus [3]) [µg/mL]	MIC (Staphylococcus aureus [4]) [µg/mL]
CCCCC[C@H]1CCCCCCCCCC(=O)O[C@H]2[C@H](O[C@H]3[C@H](O1)O[C@H](C)[C@H](O)[C@@H]3O)O[C@@H](C)[C@H](O[C@@H]1O[C@@H](C)[C@H](O[C@@H]3O[C@@H](C)[C@H](OC(=O)[C@@H](C)CC)[C@@H](O)[C@H]3O)[C@@H](O[C@@H]3O[C@@H](C)[C@H](O)[C@@H](O)[C@H]3O)[C@H]1OC(=O)[C@@H](C)CC)[C@H]2O [MURUCOIDIN III]	> 512	> 20	15.4 (≈ 13.4 µM)	10.7 (≈ 9.28 µM)	> 512	> 512	> 512
CCCCC[C@H]1CCCCCCCCCC(=O)O[C@H]2[C@H](O[C@H]3[C@H](O1)O[C@H](C)[C@H](O)[C@@H]3O)O[C@@H](C)[C@H](O[C@@H]1O[C@@H](C)[C@H](O[C@@H]3O[C@@H](C)[C@H](OC(=O)C(C)C)[C@@H](O)[C@H]3O)[C@@H](O[C@@H]3O[C@@H](C)[C@H](O)[C@@H](O)[C@H]3O)[C@H]1OC(=O)[C@@H](C)CC)[C@H]2O [MURUCOIDIN II]	> 512	16 (≈ 14 µM)	> 20	> 20	> 512	> 512	> 512
CCCCC[C@H]1CCCCCCCCCC(=O)O[C@H]2[C@H](O[C@H]3[C@H](O1)O[C@H](C)[C@H](O)[C@@H]3O)O[C@@H](C)[C@H](O[C@@H]1O[C@@H](C)[C@H](O[C@@H]3O[C@@H](C)[C@H](OC(=O)[C@@H](C)CC)[C@@H](O)[C@H]3O)[C@@H](O[C@@H]3O[C@H](CO)[C@@H](O)[C@H](O)[C@H]3O)[C@H]1OC(=O)[C@@H](C)CC)[C@H]2O [MURUCOIDIN IV]	> 512	> 20	15 (≈ 12.8 µM)	4 (≈ 3.42 µM)	> 512	> 512	> 512
CCCCC[C@H]1CCCCCCCCCC(=O)O[C@H]2[C@@H](O)[C@H](O[C@H]3[C@H](O1)O[C@H](C)[C@H](O)[C@@H]3O)O[C@@H](C)[C@@H]2O[C@@H]1O[C@@H](C)[C@H](O[C@@H]2O[C@@H](C)[C@H](OC(=O)C(C)C)[C@@H](O)[C@H]2O)[C@@H](O[C@@H]2O[C@@H](C)[C@H](O)[C@@H](O)[C@H]2O)[C@H]1OC(=O)[C@@H](C)CC [MURUCOIDIN IX]	> 512	12.4 (≈ 10.9 µM)	> 20	10.2 (≈ 8.95 µM)	> 512	> 512	> 512
CCCCC[C@H]1CCCCCCCCCC(=O)O[C@H]2[C@H](O[C@H]3[C@H](O1)O[C@H](C)[C@H](O)[C@@H]3O)O[C@@H](C)[C@H](O[C@@H]1O[C@@H](C)[C@H](O[C@@H]3O[C@@H](C)[C@H](O)[C@@H](O)[C@H]3O)[C@@H](O[C@@H]3O[C@@H](C)[C@H](O)[C@@H](O)[C@H]3O)[C@H]1OC(=O)[C@@H](C)CC)[C@H]2O [MURUCOIDIN I]	> 512	> 20	> 20	> 20	512 (≈ 479 µM)	256 (≈ 239 µM)	32 (≈ 29.9 µM)
CCCCC[C@H]1CCCCCCCCCC(=O)O[C@H]2[C@H](O[C@H]3[C@H](O1)O[C@H](CO)[C@@H](O)[C@@H]3O)O[C@@H](C)[C@H](O[C@@H]1O[C@@H](C)[C@H](O[C@@H]3O[C@@H](C)[C@H](OC(=O)[C@@H](C)CC)[C@@H](O)[C@H]3O)[C@@H](O[C@@H]3O[C@@H](C)[C@H](O)[C@@H](O)[C@H]3O)[C@H]1OC(=O)[C@@H](C)CC)[C@H]2O [MURUCOIDIN VIII]	> 512	16.4 (≈ 14 µM)	17.9 (≈ 15.3 µM)	14.2 (≈ 12.1 µM)	> 512	> 512	> 512
CCCCC[C@H]1CCCCCCCCCC(=O)O[C@H]2[C@H](O[C@H]3[C@H](O1)O[C@H](CO)[C@@H](O)[C@@H]3O)O[C@@H](C)[C@H](O[C@@H]1O[C@@H](C)[C@H](O[C@@H]3O[C@@H](C)[C@H](OC(=O)C(C)C)[C@@H](O)[C@H]3O)[C@@H](O[C@@H]3O[C@@H](C)[C@H](O)[C@@H](O)[C@H]3O)[C@H]1OC(=O)[C@@H](C)CC)[C@H]2O [MURUCOIDIN VII]	> 512	> 20	> 20	> 20	512 (≈ 443 µM)	256 (≈ 222 µM)	32 (≈ 27.7 µM)
CCCCCCCCCCCC(=O)O[C@H]1[C@H](O[C@@H]2[C@H]3OC(=O)CCCCCCCCC[C@H](CCCCC)O[C@@H]4O[C@H](CO)[C@@H](O)[C@H](O)[C@H]4O[C@H](O[C@H]2C)[C@@H]3O)O[C@@H](C)[C@H](O[C@@H]2O[C@@H](C)[C@H](OC(=O)[C@@H](C)CC)[C@@H](O)[C@H]2O)[C@H]1O[C@@H]1O[C@@H](C)[C@H](O)[C@@H](O)[C@H]1O [MURUCOIDIN VI]	> 512	> 20	> 20	> 20	512 (≈ 404 µM)	256 (≈ 202 µM)	32 (≈ 25.2 µM)
